Key:
[1] = biological target: Ribosomal protein S6 kinase beta-1 (Homo sapiens, UniProt P23443, D18H/T412E); assay: Inhibition of human p70S6K D18H and T412E mutant using RRRLSSLRA as substrate after 3 hrs by luciferase-luciferin-coupled chemiluminescence assay
[2] = Inhibition of p70S6K-mediated S6 phosphorylation in human A549 cells after 3 hrs by chemiluminescence assay; assay type: cell-based; details: A549, 3 h
How it was run: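 A549 cells seeded at 7.5 × 10^3/well in DMEM with 10% FBS and 1% non-essential amino acids, grown 48 h at 37 °C, then exposed 3 h to compound ([…], triplicate, 0.2% DMSO). Fixed in formaldehyde, blocked, probed overnight at 4 °C with anti-phospho-S6 (Ser240/244) or anti-total-S6, then HRP secondary; chemiluminescent ELISA read-out.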

[3] = Clearance in rat at 2.5 mg/kg, iv and 2.5 mg/kg, po; assay type: ADME, organism-based; details: in vivo
[4] = Volume of distribution in rat at 2.5 mg/kg, iv and 2.5 mg/kg, po; assay type: ADME, organism-based; details: in vivo
[5] = Half life in rat at 2.5 mg/kg, iv; assay type: ADME, organism-based; set-up: dose 2.5 mg/kg, route intravenous; details: in vivo
[6] = Half life in rat at 2.5 mg/kg, po; assay type: ADME, organism-based; set-up: dose 2.5 mg/kg, route oral; details: in vivo
[7] = Oral bioavailability in rat at 2.5 mg/kg; assay type: ADME, organism-based; details: in vivo
[8] = Cmax in rat at 2.5 mg/kg, iv; assay type: ADME, organism-based; set-up: dose 2.5 mg/kg, route intravenous; details: in vivo
[9] = Cmax in rat at 2.5 mg/kg, po; assay type: ADME, organism-based; set-up: dose 2.5 mg/kg, route oral; details: in vivo
[10] = tested on: Rattus norvegicus; assay: Dose normalized AUC in rat at 2.5 mg/kg, iv; assay type: ADME, organism-based; set-up: dose 2.5 mg/kg, route intravenous; details: in vivo
[11] = tested on: Rattus norvegicus; assay: Dose normalized AUC in rat at 2.5 mg/kg, po; assay type: ADME, organism-based; set-up: dose 2.5 mg/kg, route oral; details: in vivo
[12] = biological target: Ribosomal protein S6 kinase alpha-3 (Homo sapiens, UniProt P51812); assay: Inhibition of Rsk2
Ribosomal protein S6 kinase alpha-3, sequence (P51812 whole entry): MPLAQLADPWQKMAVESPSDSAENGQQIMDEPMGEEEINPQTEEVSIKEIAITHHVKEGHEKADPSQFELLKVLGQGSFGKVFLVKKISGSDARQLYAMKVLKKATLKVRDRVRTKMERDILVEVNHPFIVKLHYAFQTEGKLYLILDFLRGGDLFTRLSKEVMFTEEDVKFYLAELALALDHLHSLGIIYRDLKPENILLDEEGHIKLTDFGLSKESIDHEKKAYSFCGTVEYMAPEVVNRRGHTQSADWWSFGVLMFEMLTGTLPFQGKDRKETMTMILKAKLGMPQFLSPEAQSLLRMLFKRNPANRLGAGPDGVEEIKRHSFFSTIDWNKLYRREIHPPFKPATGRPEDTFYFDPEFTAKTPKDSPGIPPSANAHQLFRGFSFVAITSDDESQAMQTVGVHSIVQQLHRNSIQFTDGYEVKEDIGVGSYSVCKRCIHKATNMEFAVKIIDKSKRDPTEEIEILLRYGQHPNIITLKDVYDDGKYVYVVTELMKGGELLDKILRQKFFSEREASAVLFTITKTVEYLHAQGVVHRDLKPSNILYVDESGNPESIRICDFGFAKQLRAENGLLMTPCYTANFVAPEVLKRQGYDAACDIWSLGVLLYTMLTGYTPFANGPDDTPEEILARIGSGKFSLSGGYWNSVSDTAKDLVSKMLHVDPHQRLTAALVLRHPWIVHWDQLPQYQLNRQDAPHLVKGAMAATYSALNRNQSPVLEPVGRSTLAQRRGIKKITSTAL

[13] = Inhibition of PKA
[14] = biological target: RAC-alpha serine/threonine-protein kinase (Homo sapiens, UniProt P31749); assay: Inhibition of Akt1
RAC-alpha serine/threonine-protein kinase, sequence (P31749 whole entry): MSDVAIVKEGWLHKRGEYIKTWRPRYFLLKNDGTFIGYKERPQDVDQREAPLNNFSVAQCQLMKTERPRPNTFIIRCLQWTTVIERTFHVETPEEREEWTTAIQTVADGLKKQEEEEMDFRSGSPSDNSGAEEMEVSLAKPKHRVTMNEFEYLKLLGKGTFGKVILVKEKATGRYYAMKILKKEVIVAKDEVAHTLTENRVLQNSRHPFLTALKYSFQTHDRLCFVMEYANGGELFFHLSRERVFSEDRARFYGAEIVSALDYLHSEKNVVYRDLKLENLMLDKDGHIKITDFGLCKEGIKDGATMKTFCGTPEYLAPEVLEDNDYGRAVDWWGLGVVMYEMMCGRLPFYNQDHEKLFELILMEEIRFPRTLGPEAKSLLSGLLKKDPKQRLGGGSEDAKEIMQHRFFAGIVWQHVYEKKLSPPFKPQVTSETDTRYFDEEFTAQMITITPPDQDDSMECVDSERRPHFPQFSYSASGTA

[15] = biological target: RAC-beta serine/threonine-protein kinase (Homo sapiens, UniProt P31751); assay: Inhibition of Akt2
RAC-beta serine/threonine-protein kinase, sequence (P31751 whole entry): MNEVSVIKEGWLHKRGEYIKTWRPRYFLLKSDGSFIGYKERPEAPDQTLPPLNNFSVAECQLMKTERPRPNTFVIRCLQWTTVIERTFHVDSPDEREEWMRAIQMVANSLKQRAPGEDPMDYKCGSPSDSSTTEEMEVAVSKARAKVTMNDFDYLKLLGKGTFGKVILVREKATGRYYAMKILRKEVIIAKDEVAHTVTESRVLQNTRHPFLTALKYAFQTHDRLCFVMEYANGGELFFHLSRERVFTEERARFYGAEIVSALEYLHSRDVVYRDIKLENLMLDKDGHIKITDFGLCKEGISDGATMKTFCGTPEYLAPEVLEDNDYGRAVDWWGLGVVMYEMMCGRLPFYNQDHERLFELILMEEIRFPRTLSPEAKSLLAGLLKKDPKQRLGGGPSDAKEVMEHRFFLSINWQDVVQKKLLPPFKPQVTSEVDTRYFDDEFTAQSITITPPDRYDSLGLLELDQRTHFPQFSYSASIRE

[16] = biological target: Serine/threonine-protein kinase pim-1 (Homo sapiens, UniProt P11309); assay: Inhibition of PIM1
Serine/threonine-protein kinase pim-1, sequence (P11309 whole entry): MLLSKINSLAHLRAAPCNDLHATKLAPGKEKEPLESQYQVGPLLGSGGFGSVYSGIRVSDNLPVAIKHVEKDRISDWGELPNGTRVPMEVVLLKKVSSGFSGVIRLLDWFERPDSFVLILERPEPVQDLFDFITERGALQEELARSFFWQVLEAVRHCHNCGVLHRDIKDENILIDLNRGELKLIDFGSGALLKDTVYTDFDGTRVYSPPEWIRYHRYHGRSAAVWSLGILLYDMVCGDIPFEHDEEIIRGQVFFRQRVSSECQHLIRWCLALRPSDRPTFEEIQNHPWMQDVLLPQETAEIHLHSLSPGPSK

[17] = tested on: Mus musculus; assay: Inhibition of p70S6K-mediated S6 phosphorylation in human PC3 cells xenografted in mouse at 100 mg/kg, po; assay type: functional; details: PC-3
[18] = tested on: PC-3; assay: Antitumor activity against human PC3 cells xenografted in mouse assessed as tumor growth inhibition at 30 mg/kg, po bid for 14 days; assay type: functional; details: PC-3, 336 h, read-out: GI
How it was run: (§1)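 PC3 prostate carcinoma xenografts in mice; compound given orally at 30, 100 or 300 mg/kg twice daily for 14 days; tumor growth inhibition recorded.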

[19] = tested on: PC-3; assay: Antitumor activity against human PC3 cells xenografted in mouse assessed as tumor growth inhibition at 100 mg/kg, po bid for 14 days; assay type: functional; details: PC-3, 336 h, read-out: GI; how it was run: as §1
[20] = tested on: PC-3; assay: Antitumor activity against human PC3 cells xenografted in mouse assessed as tumor growth inhibition at 300 mg/kg, po bid for 14 days; assay type: functional; details: PC-3, 336 h, read-out: GI; how it was run: as §1
[21] = tested on: PC-3; assay: Antitumor activity against human PC3 cells xenografted in mouse assessed as tumor growth inhibition compound administered po bid for 14 days; assay type: functional, organism-based; how it was run: as §1

Ribosomal protein S6 kinase beta-1, sequence (P23443 whole entry D18H/T412E): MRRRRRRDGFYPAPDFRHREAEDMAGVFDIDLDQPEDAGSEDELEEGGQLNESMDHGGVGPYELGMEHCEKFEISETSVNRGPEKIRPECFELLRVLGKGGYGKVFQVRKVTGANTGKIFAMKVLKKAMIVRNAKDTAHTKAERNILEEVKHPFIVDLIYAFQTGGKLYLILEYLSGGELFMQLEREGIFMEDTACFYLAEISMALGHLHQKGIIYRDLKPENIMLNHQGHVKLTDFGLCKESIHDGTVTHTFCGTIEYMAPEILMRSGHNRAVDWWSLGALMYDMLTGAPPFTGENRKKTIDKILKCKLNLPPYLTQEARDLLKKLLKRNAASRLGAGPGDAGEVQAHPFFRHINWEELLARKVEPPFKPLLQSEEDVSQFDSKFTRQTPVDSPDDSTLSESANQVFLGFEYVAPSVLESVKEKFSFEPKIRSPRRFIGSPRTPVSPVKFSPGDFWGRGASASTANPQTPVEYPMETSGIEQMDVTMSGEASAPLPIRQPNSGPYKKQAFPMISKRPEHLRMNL

| Compound | IC50 [1] [nM] | IC50 [2] [nM] | other results |
| --- | --- | --- | --- |
| CCc1n[nH]c2ncnc(N3CCN(c4cc(Cl)cc(OCCN(C)C)c4C)CC3)c12 | 6 | 143 |  |
| Cc1ccc(Cl)cc1N1CCN(c2ncnc3[nH]nc(C(C)C)c23)CC1 | 16 | 207 |  |
| Clc1cccc(N2CCN(c3ncnc4[nH]ncc34)CC2)c1 | 107 |  |  |
| Nc1cc(N2CCN(c3cccc(Cl)c3)CC2)ncn1 | > 2000 |  |  |
| CCc1n[nH]c2ncnc(N3CCN(c4cc(Cl)cc(CCCN(CC)CC)c4C)CC3)c12 | 3 | 211 |  |
| Cc1nc(N2CCN(c3cc(Cl)ccc3C)CC2)c2cn[nH]c2n1 | > 2000 |  |  |
| Cc1c(N)ncnc1N1CCN(c2cccc(Cl)c2)CC1 | > 2000 |  |  |
| Nc1ncnc(N2CCN(c3cccc(Cl)c3)CC2)c1[N+](=O)[O-] | 85 |  |  |
| Cc1ccc(Cl)cc1N1CCN(c2ncnc3[nH]nc(C(F)(F)F)c23)CC1 | 29 | 41 |  |
| CCCc1n[nH]c2ncnc(N3CCN(c4cc(Cl)ccc4C)CC3)c12 | 6 | 275 |  |
| CCc1n[nH]c2ncnc(N3CCN(c4cc(Cl)ccc4C)CC3)c12 | 6 | 150 | clearance [3]: 25.8 mL/min/kg; Vd [4]: 6.3 L/kg; half-life [5]: 7.1 h; half-life [6]: 1.4 h; bioavailability [7]: 2%; Cmax [8]: 6290 nM; Cmax [9]: 30 nM; AUC/dose [10]: 1.74 µM·kg·h/mg; AUC/dose [11]: 0.02 µM·kg·h/mg |
| Cc1ccc(Cl)cc1N1CCN(c2ncnc3[nH]nc(C)c23)CC1 | 9 | 500 |  |
| Cc1c(NCCN(C)C)cc(Cl)cc1N1CCN(c2ncnc3[nH]nc(C(F)(F)F)c23)CC1 | 4 | 50 | IC50 [12]: 24 nM; IC50 [13]: 6 nM; IC50 [14]: 74 nM; IC50 [15]: 477 nM |
| Cc1c(NCCN(C)C)cc(Cl)cc1N1CCN(c2ncnc3[nH]nc(Br)c23)CC1 | 2 | 43 | IC50 [12]: 248 nM; IC50 [13]: 25 nM; IC50 [14]: 53 nM; IC50 [15]: 311 nM; IC50 [16]: < 500 nM |
| Cc1ccc(Cl)cc1N1CCN(c2ncnc3[nH]ncc23)CC1 | 13 | 1130 |  |
| Cc1ccc(Cl)cc1N1CCN(c2ncnc3[nH]nc(Br)c23)CC1 | 7 | 86 |  |
| Clc1cccc(N2CCN(c3ncnc4[nH]ccc34)CC2)c1 | 162 |  |  |
| Cc1ccc(Cl)cc1N1CCN(c2ncnc(N)c2[N+](=O)[O-])CC1 | 3 |  |  |
| CCc1n[nH]c2ncnc(N3CCN(c4cc(Cl)cc(OCCN(CC)CC)c4C)CC3)c12 | 11 | 339 |  |
| Clc1cccc(N2CCN(c3[nH]cnc4ncnc3-4)CC2)c1 | 196 |  |  |
| CCc1n[nH]c2ncnc(N3CCN(c4cc(Cl)cc(NCCN5CCCC5)c4C)CC3)c12 | 3 | 80 |  |
| CCc1n[nH]c2ncnc(N3CCN(c4cc(Cl)cc(NCCN(C)C)c4C)CC3)c12 | 2 | 45 | clearance [3]: 17.4 mL/min/kg; Vd [4]: 3.7 L/kg; half-life [5]: 2.9 h; half-life [6]: 3.3 h; bioavailability [7]: 23%; Cmax [8]: 1470 nM; Cmax [9]: 150 nM; AUC/dose [10]: 1.72 µM·kg·h/mg; AUC/dose [11]: 0.45 µM·kg·h/mg; IC50 [12]: 68 nM; IC50 [13]: 42 nM; IC50 [14]: 371 nM; IC50 [15]: 3020 nM; inhibition in vivo at 100 mg/kg [17]: > 60%; inhibition in vivo at 30 mg/kg [18]: 21%; inhibition in vivo at 100 mg/kg [19]: 49%; inhibition in vivo at 300 mg/kg [20]: 69%; growth inhibition (GI) [21]: Dose-dependent effect |
| CCc1n[nH]c2ncnc(N3CCN(c4cc(Cl)cc(NCCN(CC)CC)c4C)CC3)c12 | 3 | 184 |  |
| CCc1n[nH]c2ncnc(N3CCN(c4cc(Cl)cc(OCCN5CCCC5)c4C)CC3)c12 | 5 | 243 |  |
| CCc1n[nH]c2ncnc(N3CCN(c4cc(Cl)cc(CCCN5CCCC5)c4C)CC3)c12 | 2 | 152 |  |

Source: ChEMBL document CHEMBL2010702, “Design and evaluation of a series of pyrazolopyrimidines as p70S6K inhibitors” (Bioorg Med Chem Lett, 2012)
